Test results: the RNAGym collection of RNA variant scans (doi:10.1126/science.aae0568)
This sample holds only a part of the variants without activity.

B1: tRNA (parent)
chain: GUUCCGUUGGCGUAAUGGUAACGCGUCUCCCUCCUAAGGAGAAGACUGCGGGUUCGAGUCCCGUACGGAACG

Variants of: B1
Experiment: yeast fitness relative to wild type (ratio to wild type); higher = fitter; tRNA-Arg(CCU), competitive growth, 37 C, YPD
Summary of the method: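 Start and end populations of a pooled competition were compared by 100-nucleotide paired-end sequencing of gene amplicons. The Saccharomyces cerevisiae strains carried tRNA-Arg(CCU) gene variants at the native genomic locus, synthesised with a 3% per-site mutation rate at 69 sites, and competed in YPD at 37°C for 24 hours in six parallel replicates. Darwinian fitness relative to wild type was based on the change in genotype frequencies. Genotypes required ≥ 100 starting reads, and estimates < 0.5 were set to 0.5.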

Variant | yeast fitness
GUUCCGUUGGUGUGAUGGUAACGCGUCUCCCUCCUAAGGAGAAGACUGCGCGUUCGAGUCCCGUACGGUACG [C11U A14G G51C A69U] | ≤ 0.5
GUUCCGUUGGUGUGAUGGUAACGCGUCUCCCUCCUAAGGAGAAGAAUGCGAGUUCGAGUCCCGUACGGAACG [C11U A14G C46A G51A] | 0.615
GUUCCGUUGGUGUUAUGGUAACGCGUUUCCCUCCUAAGGGGAAGACUGCGGGUUCGAGUCCCGUACGGAACG [C11U A14U C27U A40G] | ≤ 0.5
GUUCCGUUGGUGUUAUGGUAACGGGUCUCCCUCCUAAGGAGAAAACUGUGGGUUCGAGUCCCGUACUGAACG [C11U A14U C24G G44A C49U G67U] | ≤ 0.5
GUUCCGUUGGUGUAGUGGUAACGCGUGUCCCUCCUAAGGAGAAGUCUGCGGGUUCGAGUCCCGUACGGAACG [C11U A15G C27G A45U] | ≤ 0.5
GUUCCGUUGGUGUAAUGGUACCGCGUCUCCCUCCUAAGGAGAGGACUGCGGGUUCGAGUCCCGUACGGAACG [C11U A21C A43G] | ≤ 0.5
GUUCCGUUGGUGUAUUGGUAAUGCGUCUCCCUCCUAAGGAGAAGACUGCGGGUUCGAGUCCCGUACAGAACG [C11U A15U C22U G67A] | ≤ 0.5
GUUCCGUUGGUGUAGUGGUAACGCGUGUCCCUCCUAAGGAGAAGACUGCGGGUUCCAGUCCCGUACGGAACG [C11U A15G C27G G56C] | ≤ 0.5
GUUCCGUUGGUGUAUUGGUAAUGCGUCUCCCUCCUAAGGAGAAGACUGCGGGUUCGAGUCCCGUACGGAACG [C11U A15U C22U] | 0.507
GUUCCGUUGGUGUAAUGGUAGCGCGUCUCCCUCCCAAGGAGAAGACUGCGGGUUCGAGUCCCGUACGGAACG [C11U A21G U35C] | 0.538
GUUCCGUUGGUGUAAUGGUAGCGCGUCUCCCUCCUAAGGAGAAGACUGCGGGUUGGAGUCCCGUACGGAACG [C11U A21G C55G] | 0.566
GUUCCGUUGGUGUAUUGGUAACGCGUCUCCCUACUAAGGAGAAGACUGCGGGUUCGAGUCCCGUACGGAACG [C11U A15U C33A] | ≤ 0.5
GUUCCGUUGGUGUAAUGGUAUCGCGUAUCCCUCCUAAGGAGAAGACUGCGGGUUCGAGUCCCGUACGGAACG [C11U A21U C27A] | 0.576
GUUCCGUUGGUGUAAUGGUCACGCGUCUCCCUCCUAAGGAGAAGACGGCGGGUUCGAGUCCCGUACGGAACG [C11U A20C U47G] | ≤ 0.5
GUUCCGUUGGUGUAAUGGUAUCGCGUCUCCCUCCUAAGGAGAAGACUGCCGGUUCGAGUCCCGUACGGAACG [C11U A21U G50C] | 0.788
GUUCCGUUGGUGUAAUGGUACCGCGUCUCCCUCCUAAGGAGCAGACUGCGGGUUCGAGUCCCGUACGGCACG [C11U A21C A42C A69C] | ≤ 0.5
GUUCCGUUGGUGUAAUGGUAUCGCGUCUCCCUCCUAAGGAGAAGACUGCGGGUUCGAGUCCCGUACGGAACG [C11U A21U] | 1.02
GUUCCGUUGGUGUAAUGGUAGCGCGUCUCCCUCCUAAGGAGAAGACUGCGGGUUCGAGUCCCGUACGGAACG [C11U A21G] | 0.922
GUUCCGUUGGUGUAAUGGUAUCGCGUCUCCCUCCUAAGGAGAAGACUGCGGGUUCGAGUCCCGUACGCAACG [C11U A21U G68C] | 0.69

Variant | yeast fitness
GUUCCGUUGGUGUAAUGGUAACGCGUCUCCCUCCUGAGGAGAAGAUUGCGGGUUCGAGUCCCGUACGGAACG [C11U A36G C46U] | 0.77
GUUCCGUUGGUGUAAUGGUAACGCGUCUCCCUCCUCAGGAGAAGACUGCGGGUUCGAGUCCCGUACGGAACG [C11U A36C] | 0.641
GUUCCGUUGGUGUAAUGGUAACGCGUCUCCCUCCUUAGGAGAAGACUGCGGGUUCGAGUCCCGUACGGAACG [C11U A36U] | 0.606
GUUCCGUUGGUGUACUGGUAACGCGUCUCCCUCCUAAGGAGAAGACUGCGGGUUCAAGUCCCGUACGGAACG [C11U A15C G56A] | 0.57
GUUCCGUUGGUGUAAUGGUGACGCGUCUCCCUCCAAAGGAGAAGACUGCGGGUUCGAGUCCCGUACGGAACG [C11U A20G U35A] | ≤ 0.5
GUUCCGUUGGUGUAAUGGUAACGCGUCUCCCUCCUCAGGAGAAGAGUGCGGGUUCGAGUCCCGUACGGAACG [C11U A36C C46G] | ≤ 0.5
GUUCCGUUGGUGUAUUGGUAACGCGUCUCCCUCCUAAGGAGAAGACUGCGGGUUCGAGUCCCGUACGGAACG [C11U A15U] | 0.757
GUUCCGUUGGUGUAGUGGUAACGCGUGUCCCUCCUAAGGAGAAGACUGCGGGUUCGAGUCCCGUACGGAACG [C11U A15G C27G] | 0.544
GUUCCGUUGGUGUAAUGGUUACGCGUCUCCCUCCUAAGGAGAAGACUGCGGGUUCGAGUCCCGUACGAACCG [C11U A20U G68A A70C] | 0.515
GUUCCGUUGGUGUAAUGGUAUCGCGUCUCCCUCCUAAGGAGAAGACUGCGGGUUCGAGUCCCGUACGGCACG [C11U A21U A69C] | 0.772
GUUCCGUUGGUGUAAUGGUAUCGCGUCUCCCUCCUAAGGAGACGACUGCGGGUUCGAGUCCCGUACGCAACG [C11U A21U A43C G68C] | ≤ 0.5
GUUCCGUUGGUGUAUUGGUAACGCGUCUCCAACCUAAGGAGAAGACUGCGGGUUCGGGUCCCGUACAGAACG [C11U A15U C31A U32A A57G G67A] | ≤ 0.5
GUUCCGUUGGUGUAUUGGUAACGCGUGUCCCUCCUAAGGAGAAGACUGCGGGUUCGAGUCCCGUACGGAACG [C11U A15U C27G] | 0.529
GUUCCGUUGGUGUAUUGGGGACGCGUCUCCCUCCUAAGGAGAAGACUGCGGGUUCGAGUCCCGUACCGAACG [C11U A15U U19G A20G G67C] | ≤ 0.5
GUUCCGUUGGUGUAUUGGUAACGCGUGUCCCUCCUAAGGCGAAGACUGCGGGUUCGAGUCCCGUACGGAACG [C11U A15U C27G A40C] | ≤ 0.5
GUUCCGUUGGUGUAAUGGUGACGCGUCUCCCUCCUAAGGAGAAGACUGCGGGUUCGAGACCCGUACGGAACG [C11U A20G U59A] | 0.514
GUUCCGUUGGUGUAGUGGUAACGCGUCUCCCUCCUAAGGAGAAGACUGCGGGUUCGAGUCCCGUACGGCACG [C11U A15G A69C] | 0.75
GUUCCGUUGGUGUAGUGGUAACGCGUCUCCCUCCUAAGGAGAUGACUGCGGGUUCGAGUCCCGUACGGAACG [C11U A15G A43U] | 0.666
GUUCCGUUGGUGUAGUGGUAACGCGUCUCCCACCUAAGGAGAAGACUGAGGGUUCCAGUCCCGUACGGAACG [C11U A15G U32A C49A G56C] | ≤ 0.5
